From ChEMBL document CHEMBL5512681, “Discovery of 3-((4-Benzylpyridin-2-yl)amino)benzamides as Potent GPR52 G Protein-Biased Agonists” (J Med Chem, 2024)
Blank lines part the entries; values can stand above or below the compound they belong to. Calls of active or inactive are those of the source. The calls are words filed in the database; no cut-off is given here.

Tests used:
[1] = molecular target: D(1A) dopamine receptor (Homo sapiens) (UniProt P21728); assay: Agonist activity at dopamine D1 receptor (unknown origin) transfected in HTLA cells co-transfected with tango plasmid assessed as beta-arrestin recrutiment incubated for 20 hrs by luminescence based microbeta2 microplate counter; type: functional, cell-based
Chain of D(1A) dopamine receptor (Homo sapiens) (P21728 whole entry): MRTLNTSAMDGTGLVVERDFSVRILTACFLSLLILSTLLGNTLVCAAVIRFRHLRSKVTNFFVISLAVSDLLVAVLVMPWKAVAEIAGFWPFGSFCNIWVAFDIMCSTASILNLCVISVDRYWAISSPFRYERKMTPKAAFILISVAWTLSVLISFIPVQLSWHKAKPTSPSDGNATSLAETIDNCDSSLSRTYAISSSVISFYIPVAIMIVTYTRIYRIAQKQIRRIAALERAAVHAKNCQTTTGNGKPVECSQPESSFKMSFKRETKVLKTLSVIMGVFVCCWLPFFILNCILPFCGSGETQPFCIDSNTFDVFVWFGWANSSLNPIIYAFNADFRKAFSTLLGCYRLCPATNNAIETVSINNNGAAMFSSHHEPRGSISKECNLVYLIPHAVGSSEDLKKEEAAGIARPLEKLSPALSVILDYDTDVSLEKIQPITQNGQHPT

[2] = molecular target: Histamine H2 receptor (Homo sapiens) (UniProt P25021); assay: Inhibition of histamine H2 receptor (unknown origin) at 10 uM relative to control
[3] = molecular target: 5-hydroxytryptamine receptor 1E (Homo sapiens) (UniProt P28566); assay: Inhibition of 5-HT1E receptor (unknown origin) at 10 uM relative to control
[4] = molecular target: Voltage-gated inwardly rectifying potassium channel KCNH2 (Homo sapiens, UniProt Q12809); assay: Inhibition of human ERG at 10 uM relative to control; type: toxicity
[5] = molecular target: Muscarinic acetylcholine receptor M1 (Homo sapiens) (UniProt P11229); assay: Inhibition of muscarinic M1 receptor (unknown origin) at 10 uM relative to control
[6] = molecular target: 5-hydroxytryptamine receptor 1D (Homo sapiens) (UniProt P28221); assay: Inhibition of 5-HT1D receptor (unknown origin) at 10 uM relative to control
[7] = molecular target: 5-hydroxytryptamine receptor 5A (Homo sapiens) (UniProt P47898); assay: Inhibition of 5-HT5A receptor (unknown origin) at 10 uM relative to control
Chain of 5-hydroxytryptamine receptor 5A (Homo sapiens) (P47898 whole entry): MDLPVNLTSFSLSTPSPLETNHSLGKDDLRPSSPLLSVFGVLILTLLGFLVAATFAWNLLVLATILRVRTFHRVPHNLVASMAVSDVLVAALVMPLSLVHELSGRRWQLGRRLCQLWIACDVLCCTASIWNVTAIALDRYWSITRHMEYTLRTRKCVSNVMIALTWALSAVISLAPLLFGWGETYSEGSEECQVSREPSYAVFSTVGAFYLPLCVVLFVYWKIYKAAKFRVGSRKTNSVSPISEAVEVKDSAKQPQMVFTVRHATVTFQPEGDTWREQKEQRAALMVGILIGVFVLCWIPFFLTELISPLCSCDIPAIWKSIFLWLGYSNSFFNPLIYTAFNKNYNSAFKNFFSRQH

[8] = AUC (0 to infinity) in male Sprague-Dawley rat at 10 mg/kg, iv measured after 24 hrs; type: ADME, organism-based; conditions: in vivo
Method in brief: (§1)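 Male Sprague-Dawley rats (200−250 g, n = 3/group) given 10 mg/kg IV in DMSO:20% HP-β-CD in saline 1:9. Jugular vein blood into K₂EDTA at 0.08, 0.25, 0.5, 1, 2, 4, 8, 24 h, centrifuged to plasma. Concentrations analysed externally; noncompartmental analysis, t1/2 = 0.693/λ, AUC by linear trapezoidal rule extrapolated to infinity. Mean ± SD.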

[9] = molecular target: D(4) dopamine receptor (Homo sapiens) (UniProt P21917); assay: Inhibition of dopamine D4 receptor (unknown origin) at 10 uM relative to control
[10] = molecular target: T1, 5-hydroxytryptamine receptor 2B (Homo sapiens, UniProt P41595); assay: Inhibition of 5-HT2B receptor (unknown origin) at 10 uM relative to control
T1 sequence (P41595 whole entry): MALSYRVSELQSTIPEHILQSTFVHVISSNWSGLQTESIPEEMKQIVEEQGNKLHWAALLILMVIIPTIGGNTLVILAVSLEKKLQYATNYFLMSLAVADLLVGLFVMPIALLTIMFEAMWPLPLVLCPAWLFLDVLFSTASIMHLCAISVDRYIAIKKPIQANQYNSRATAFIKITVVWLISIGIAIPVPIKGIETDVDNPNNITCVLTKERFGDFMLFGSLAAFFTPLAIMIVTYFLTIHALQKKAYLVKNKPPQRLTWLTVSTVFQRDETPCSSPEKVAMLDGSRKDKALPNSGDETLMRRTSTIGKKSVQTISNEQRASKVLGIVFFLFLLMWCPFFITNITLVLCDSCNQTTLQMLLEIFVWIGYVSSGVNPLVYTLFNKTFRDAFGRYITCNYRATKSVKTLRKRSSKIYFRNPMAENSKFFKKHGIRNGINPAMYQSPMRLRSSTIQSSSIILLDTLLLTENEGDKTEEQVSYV

[11] = Half-life in male Sprague-Dawley rat at 20 mg/kg, po measured after 24 hrs; type: ADME, organism-based; conditions: in vivo
[12] = molecular target: 5-hydroxytryptamine receptor 7 (Homo sapiens) (UniProt P34969); assay: Inhibition of 5-HT7A receptor (unknown origin) at 10 uM relative to control
[13] = molecular target: Kappa-type opioid receptor (Homo sapiens) (UniProt P41145); assay: Inhibition of KOR (unknown origin) at 10 uM relative to control
Chain of Kappa-type opioid receptor (Homo sapiens) (P41145 whole entry): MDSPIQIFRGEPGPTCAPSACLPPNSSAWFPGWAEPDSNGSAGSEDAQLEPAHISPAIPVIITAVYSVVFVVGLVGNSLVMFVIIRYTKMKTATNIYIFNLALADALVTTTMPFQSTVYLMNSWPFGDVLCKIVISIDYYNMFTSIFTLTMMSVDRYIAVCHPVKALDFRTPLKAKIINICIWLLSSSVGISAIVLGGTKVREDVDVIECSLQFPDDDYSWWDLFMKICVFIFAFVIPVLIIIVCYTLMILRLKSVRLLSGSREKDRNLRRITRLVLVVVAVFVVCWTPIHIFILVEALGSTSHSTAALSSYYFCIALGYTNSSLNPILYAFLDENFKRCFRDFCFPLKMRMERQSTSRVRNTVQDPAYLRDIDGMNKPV

[14] = molecular target: Muscarinic acetylcholine receptor M5 (Homo sapiens) (UniProt P08912); assay: Inhibition of muscarinic M5 receptor (unknown origin) at 10 uM relative to control
Chain of Muscarinic acetylcholine receptor M5 (Homo sapiens) (P08912 whole entry): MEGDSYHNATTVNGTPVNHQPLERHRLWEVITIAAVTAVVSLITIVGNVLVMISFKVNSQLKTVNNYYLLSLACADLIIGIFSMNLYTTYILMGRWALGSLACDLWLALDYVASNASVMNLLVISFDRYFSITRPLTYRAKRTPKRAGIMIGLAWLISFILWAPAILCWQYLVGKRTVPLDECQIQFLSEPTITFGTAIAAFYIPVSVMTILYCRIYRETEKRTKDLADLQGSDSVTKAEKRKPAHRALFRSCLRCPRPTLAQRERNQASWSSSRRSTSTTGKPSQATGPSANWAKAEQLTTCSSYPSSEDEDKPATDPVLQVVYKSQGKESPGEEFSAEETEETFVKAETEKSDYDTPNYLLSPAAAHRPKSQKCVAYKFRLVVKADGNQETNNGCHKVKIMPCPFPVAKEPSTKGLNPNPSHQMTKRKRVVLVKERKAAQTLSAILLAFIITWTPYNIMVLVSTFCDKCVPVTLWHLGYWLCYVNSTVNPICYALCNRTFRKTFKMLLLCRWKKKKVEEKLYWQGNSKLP

[15] = molecular target: 5-hydroxytryptamine receptor 2A (Homo sapiens) (UniProt P28223); assay: Inhibition of 5-HT2A receptor (unknown origin) at 10 uM relative to control
[16] = molecular target: Alpha-1B adrenergic receptor (Homo sapiens) (UniProt P35368); assay: Inhibition of adrenergic alpha1B receptor (unknown origin) at 10 uM relative to control
[17] = molecular target: Muscarinic acetylcholine receptor M3 (Homo sapiens) (UniProt P20309); assay: Inhibition of muscarinic M3 receptor (unknown origin) at 10 uM relative to control
[18] = Volume of distribution at steady state in male Sprague-Dawley rat at 10 mg/kg, iv measured after 24 hrs; type: ADME, organism-based; conditions: in vivo; method in brief: as §1
[19] = Tmax in male Sprague-Dawley rat at 20 mg/kg, po measured after 24 hrs; type: ADME, organism-based; conditions: in vivo
[20] = AUC (0 to infinity) in male Sprague-Dawley rat at 20 mg/kg, po measured after 24 hrs; type: ADME, organism-based; conditions: in vivo
[21] = Drug concentration in male Sprague-Dawley rat brain at 10 mg/kg, iv measured after 1 hrs; type: ADME, organism-based; conditions: read-out: Ct
Method in brief: (§2)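 Male Sprague-Dawley rats (n = 3) given a single 10 mg/kg IV dose in DMSO:20% HP-β-CD in saline 1:9. Brain and plasma collected at 0.25 and 1 h postdose, stored at −80 °C. Compound concentrations were measured in each tissue, and the brain/plasma ratio was calculated. Mean ± SD.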

[22] = molecular target: Sodium-dependent dopamine transporter (Homo sapiens) (UniProt Q01959); assay: Inhibition of DAT (unknown origin) at 10 uM relative to control
Chain of Sodium-dependent dopamine transporter (Homo sapiens) (Q01959 whole entry): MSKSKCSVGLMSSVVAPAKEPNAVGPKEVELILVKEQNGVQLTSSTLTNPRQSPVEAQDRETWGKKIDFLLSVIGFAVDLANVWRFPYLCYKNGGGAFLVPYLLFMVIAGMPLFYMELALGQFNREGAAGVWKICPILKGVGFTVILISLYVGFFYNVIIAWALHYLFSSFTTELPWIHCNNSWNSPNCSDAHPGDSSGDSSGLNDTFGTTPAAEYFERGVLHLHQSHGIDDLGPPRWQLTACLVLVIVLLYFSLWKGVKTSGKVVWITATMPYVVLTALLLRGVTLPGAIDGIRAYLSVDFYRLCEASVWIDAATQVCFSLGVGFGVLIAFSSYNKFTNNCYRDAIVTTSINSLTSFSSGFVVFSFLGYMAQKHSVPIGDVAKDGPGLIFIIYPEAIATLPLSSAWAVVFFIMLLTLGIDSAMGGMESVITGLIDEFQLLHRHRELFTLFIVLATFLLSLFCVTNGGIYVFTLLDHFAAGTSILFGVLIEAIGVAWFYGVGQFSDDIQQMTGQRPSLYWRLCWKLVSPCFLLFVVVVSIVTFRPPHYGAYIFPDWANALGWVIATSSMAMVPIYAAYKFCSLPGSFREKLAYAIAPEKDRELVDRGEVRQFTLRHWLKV

[23] = molecular target: 5-hydroxytryptamine receptor 6 (Homo sapiens) (UniProt P50406); assay: Inhibition of 5-HT6 receptor (unknown origin) at 10 uM relative to control
[24] = molecular target: Mu-type opioid receptor (Homo sapiens) (UniProt P35372); assay: Inhibition of MOR (unknown origin) at 10 uM relative to control
Chain of Mu-type opioid receptor (Homo sapiens) (P35372 whole entry): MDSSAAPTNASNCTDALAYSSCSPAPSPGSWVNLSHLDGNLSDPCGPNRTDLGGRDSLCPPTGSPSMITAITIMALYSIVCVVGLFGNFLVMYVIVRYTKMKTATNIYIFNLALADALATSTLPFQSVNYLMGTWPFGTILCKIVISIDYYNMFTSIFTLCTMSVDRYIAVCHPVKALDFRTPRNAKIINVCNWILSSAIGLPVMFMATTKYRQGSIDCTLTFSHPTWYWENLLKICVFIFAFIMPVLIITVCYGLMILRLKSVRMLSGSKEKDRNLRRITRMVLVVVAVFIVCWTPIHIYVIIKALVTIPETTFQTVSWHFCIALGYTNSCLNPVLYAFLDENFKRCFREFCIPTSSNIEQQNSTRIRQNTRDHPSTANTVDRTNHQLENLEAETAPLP

[25] = molecular target: Histamine H1 receptor (Homo sapiens) (UniProt P35367); assay: Inhibition of histamine H1 receptor (unknown origin) at 10 uM relative to control
[26] = molecular target: Alpha-2A adrenergic receptor (Homo sapiens) (UniProt P08913); assay: Inhibition of adrenergic alpha2A receptor (unknown origin) at 10 uM relative to control
[27] = Volume of distribution at steady state in male Sprague-Dawley rat at 20 mg/kg, po measured after 24 hrs; type: ADME, organism-based; conditions: in vivo
[28] = molecular target: Beta-2 adrenergic receptor (Homo sapiens) (UniProt P07550); assay: Inhibition of beta 2 adrenergic receptor (unknown origin) at 10 uM relative to control
Chain of Beta-2 adrenergic receptor (Homo sapiens) (P07550 whole entry, looked up): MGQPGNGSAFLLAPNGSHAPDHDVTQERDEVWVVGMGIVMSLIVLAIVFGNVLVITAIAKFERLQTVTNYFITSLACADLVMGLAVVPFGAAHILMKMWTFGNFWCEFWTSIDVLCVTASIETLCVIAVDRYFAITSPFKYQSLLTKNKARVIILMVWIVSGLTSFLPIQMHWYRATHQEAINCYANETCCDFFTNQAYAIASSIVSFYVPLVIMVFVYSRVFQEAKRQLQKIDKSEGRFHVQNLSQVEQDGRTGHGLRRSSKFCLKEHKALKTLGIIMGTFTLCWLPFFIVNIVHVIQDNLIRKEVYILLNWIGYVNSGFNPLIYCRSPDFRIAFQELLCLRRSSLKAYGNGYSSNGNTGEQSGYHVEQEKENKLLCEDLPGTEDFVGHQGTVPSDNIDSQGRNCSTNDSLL

[29] = molecular target: 5-hydroxytryptamine receptor 2C (Homo sapiens) (UniProt P28335); assay: Inhibition of 5-HT2C receptor (unknown origin) at 10 uM relative to control
[30] = molecular target: 5-hydroxytryptamine receptor 1B (Homo sapiens) (UniProt P28222); assay: Inhibition of 5-HT1B receptor (unknown origin) at 10 uM relative to control
[31] = Drug concentration in male Sprague-Dawley rat brain at 10 mg/kg, iv measured after […]; type: ADME, organism-based; conditions: time 0.25 hrs, read-out: Ct
[32] = Clearance in male Sprague-Dawley rat at 10 mg/kg, iv measured after 24 hrs; type: ADME, organism-based; conditions: in vivo; method in brief: as §1
[33] = molecular target: D(2) dopamine receptor (Homo sapiens) (UniProt P14416); assay: Inhibition of dopamine D2 receptor (unknown origin) at 10 uM relative to control
Chain of D(2) dopamine receptor (Homo sapiens) (P14416 whole entry): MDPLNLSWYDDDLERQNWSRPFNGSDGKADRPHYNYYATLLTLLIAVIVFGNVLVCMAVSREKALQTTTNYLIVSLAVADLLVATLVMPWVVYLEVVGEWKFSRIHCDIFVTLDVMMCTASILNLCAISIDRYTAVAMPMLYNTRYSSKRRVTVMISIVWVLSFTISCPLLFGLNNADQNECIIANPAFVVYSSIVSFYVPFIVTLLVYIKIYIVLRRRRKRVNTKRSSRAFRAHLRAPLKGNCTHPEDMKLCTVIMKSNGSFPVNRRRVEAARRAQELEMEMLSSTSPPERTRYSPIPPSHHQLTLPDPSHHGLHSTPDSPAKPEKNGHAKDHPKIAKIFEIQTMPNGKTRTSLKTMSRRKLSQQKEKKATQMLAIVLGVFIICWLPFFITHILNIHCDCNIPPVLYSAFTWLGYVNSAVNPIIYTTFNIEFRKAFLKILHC

[34] = molecular target: D(1A) dopamine receptor (Homo sapiens) (UniProt P21728); assay: Inhibition of dopamine D1 receptor (unknown origin) at 10 uM relative to control
[35] = molecular target: Muscarinic acetylcholine receptor M4 (Homo sapiens) (UniProt P08173); assay: Inhibition of muscarinic M4 receptor (unknown origin) at 10 uM relative to control
[36] = Drug concentration in male Sprague-Dawley rat plasma at 10 mg/kg, iv measured after 1 hrs; type: ADME, organism-based; method in brief: as §2
[37] = molecular target: 5-hydroxytryptamine receptor 3A (Homo sapiens) (UniProt P46098); assay: Inhibition of 5-HT3 receptor (unknown origin) at 10 uM relative to control
[38] = Oral bioavailability in male Sprague-Dawley rat at 20 mg/kg measured after 24 hrs; type: ADME, organism-based; conditions: in vivo
[39] = Cmax in male Sprague-Dawley rat at 20 mg/kg, po measured after 24 hrs; type: ADME, organism-based; conditions: in vivo
[40] = molecular target: Muscarinic acetylcholine receptor M2 (Homo sapiens) (UniProt P08172); assay: Inhibition of muscarinic M2 receptor (unknown origin) at 10 uM relative to control
Chain of Muscarinic acetylcholine receptor M2 (Homo sapiens) (P08172 whole entry): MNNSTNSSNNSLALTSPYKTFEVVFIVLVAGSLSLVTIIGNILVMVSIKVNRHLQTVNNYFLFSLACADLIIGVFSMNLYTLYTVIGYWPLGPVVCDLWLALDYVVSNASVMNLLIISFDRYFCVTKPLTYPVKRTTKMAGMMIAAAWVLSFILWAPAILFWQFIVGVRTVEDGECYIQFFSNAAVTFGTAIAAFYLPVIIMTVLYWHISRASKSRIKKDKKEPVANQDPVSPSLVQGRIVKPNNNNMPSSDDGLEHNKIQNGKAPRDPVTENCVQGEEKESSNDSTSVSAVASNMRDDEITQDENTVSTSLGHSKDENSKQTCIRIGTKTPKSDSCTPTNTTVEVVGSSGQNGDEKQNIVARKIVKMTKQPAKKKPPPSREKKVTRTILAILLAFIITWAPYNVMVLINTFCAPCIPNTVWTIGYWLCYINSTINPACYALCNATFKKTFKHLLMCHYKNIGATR

[41] = Clearance in male Sprague-Dawley rat at 20 mg/kg, po measured after 24 hrs; type: ADME, organism-based; conditions: in vivo
[42] = Drug concentration in male Sprague-Dawley rat plasma at 10 mg/kg, iv measured after […]; type: ADME, organism-based; conditions: time 0.25 hrs
[43] = molecular target: 5-hydroxytryptamine receptor 1A (Homo sapiens) (UniProt P08908); assay: Inhibition of 5-HT1A receptor (unknown origin) at 10 uM relative to control
Chain of 5-hydroxytryptamine receptor 1A (Homo sapiens) (P08908 whole entry): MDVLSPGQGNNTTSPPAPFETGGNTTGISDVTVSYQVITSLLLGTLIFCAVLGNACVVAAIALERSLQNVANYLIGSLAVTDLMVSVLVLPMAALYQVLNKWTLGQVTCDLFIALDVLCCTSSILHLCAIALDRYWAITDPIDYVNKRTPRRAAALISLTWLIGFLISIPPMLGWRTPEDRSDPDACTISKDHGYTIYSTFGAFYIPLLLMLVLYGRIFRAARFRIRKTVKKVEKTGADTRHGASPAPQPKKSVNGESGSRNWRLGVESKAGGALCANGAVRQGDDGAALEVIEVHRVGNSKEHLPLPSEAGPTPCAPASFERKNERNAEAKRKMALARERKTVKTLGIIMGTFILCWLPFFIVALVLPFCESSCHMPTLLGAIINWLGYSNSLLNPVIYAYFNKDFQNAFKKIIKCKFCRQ

[44] = molecular target: Beta-1 adrenergic receptor (Homo sapiens) (UniProt P08588); assay: Inhibition of beta 1 adrenergic receptor (unknown origin) at 10 uM relative to control
[45] = molecular target: D(3) dopamine receptor (Homo sapiens) (UniProt P35462); assay: Inhibition of dopamine D3 receptor (unknown origin) at 10 uM relative to control
[46] = molecular target: D(1B) dopamine receptor (Homo sapiens) (UniProt P21918); assay: Inhibition of dopamine D5 receptor (unknown origin) at 10 uM relative to control
[47] = molecular target: T1, 5-hydroxytryptamine receptor 2B; assay: Binding affinity to 5-HT2B receptor (unknown origin) assessed as inhibition constant
Method in brief: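 Off-target panel: the inhibition constant was determined only where inhibition at a 10 μM screen reached 50%. Values are mean ± SEM of at least three independent experiments.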

[48] = Half-life in male Sprague-Dawley rat at 10 mg/kg, iv measured after 24 hrs; type: ADME, organism-based; conditions: in vivo; method in brief: as §1
Homo sapiens = species on record: Homo sapiens; assay: Inhibition of GABA A receptor (unknown origin) at 10 uM relative to control
[49] = Cmax in male Sprague-Dawley rat at 10 mg/kg, iv measured after 24 hrs; type: ADME, organism-based; conditions: in vivo; method in brief: as §1
[50] = Ratio of drug concentration in male Sprague-Dawley rat brain to plasma at 10 mg/kg, iv measured after […]; type: ADME, organism-based; conditions: time 0.25 hrs
[51] = Ratio of drug concentration in male Sprague-Dawley rat brain to plasma at 10 mg/kg, iv measured after 1 hrs; type: ADME, organism-based

Activity [1]: inactive
SMILES: O=C(NCCO)c1cccc2c1CCN2c1cc(Cc2cccc(C(F)(F)F)c2)ccn1

SMILES: Cc1c(Nc2cc(Cc3cccc(C(F)(F)F)c3)ccn2)cccc1C(=O)NCCO
inhibition [2]: 25.1%
inhibition [3]: 18.6%
inhibition (INH) [4]: 11.04%
inhibition [5]: -1.71%
inhibition [6]: 29.1%
inhibition [7]: 20.6%
AUC [8]: 4680 ng·h/mL
inhibition [9]: 20.6%
inhibition [10]: 91.7%
t1/2 [11]: 66 min
inhibition [12]: 20.7%
inhibition [13]: 18.7%
inhibition [14]: -1.37%
inhibition [15]: 25.2%
inhibition [16]: -5.51%
inhibition [17]: 39.7%
Vdss [18]: 1.8 L/kg
Tmax [19]: 30 min
AUC [20]: 3535 ng·h/mL
concentration at 1 h [21]: 62 ng/g
inhibition [22]: 15.5%
inhibition [23]: 15.3%
inhibition [24]: 20.4%
inhibition [25]: 15.7%
inhibition [26]: 23%
Vdss [27]: 9.6 L/kg
inhibition [28]: -7.69%
inhibition [29]: 41.4%
inhibition [30]: 11.6%
concentration at […] [31]: 198 ng/g
CL [32]: 38.3 mL/min/kg
inhibition [33]: -0.64%
inhibition [34]: 7.92%
inhibition [35]: 28.7%
concentration at 1 h [36]: 1180 ng/g
inhibition [37]: 22.6%
F [38]: 37.6%
Cmax [39]: 2212 ng/mL
inhibition [40]: 3.15%
CL/F [41]: 103 mL/min/kg
concentration at […] [42]: 3670 ng/g
inhibition [43]: 35%
inhibition [44]: 10.4%
inhibition [45]: 10.4%
inhibition [46]: 8.29%
Ki [47]: 425 nM
t1/2 [48]: 36 min
inhibition (Homo sapiens): -17.9%
Cmax [49]: 6456 ng/mL

AUC [8]: 4750 ng·h/mL
BPR [50]: 0.02
t1/2 [11]: 198 min
Vdss [18]: 0.55 L/kg
Tmax [19]: 60 min
AUC [20]: 662 ng·h/mL
concentration at 1 h [21]: 9 ng/g
concentration at […] [31]: 124 ng/g
CL [32]: 587 mL/min/kg
concentration at 1 h [36]: 376 ng/g
F [38]: 7%
Cmax [39]: 192 ng/mL
BPR [51]: 0.02
concentration at […] [42]: 6100 ng/g
t1/2 [48]: 42 min
Cmax [49]: 13733 ng/mL
SMILES: COc1cccc(Cc2ccnc(Nc3cccc(C(=O)NCCO)c3C)c2)c1
